# Screening data as filed in PubChem BioAssay.
# Kir21 inh: inhibitors of mouse Kir2.1 inward-rectifier potassium channel; Inward rectifier potassium channel 2 (Mus musculus), P35561; HEK293-Kir2.1, FluxOR thallium flux fluorescence; hits give low values; B-score at 10 µM; hit rate 0.85% among 310,000;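 active means fluorescence ratio B-score at or below minus 3 SD of library scores, with starting-brightness B-score within 2 SD, cut at about -4.2 in these data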;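 further: channel flux triggered by added potassium and thallium sulfate stimulus; B-score of peak minus minimum fluorescence over baseline after thallium stimulus; more negative B-score means stronger Kir2.1 block with less thallium influx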
# TRPC6 activator: mouse TRPC6 channel activators, primary screen, cell-based, HEK293, membrane potential dye. Short transient receptor potential channel 6 (Mus musculus), Q61143. HEK293-TRPC6 membrane potential dye fluorescence; hits give high values. B-score at 10 µM. hit rate 0.13% among 310,000;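 active means B-score of the integrated fluorescence ratio above library mean plus 3 SD, and starting fluorescence ratio within library mean plus 5 SD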;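 further: higher score means more depolarization so channel activation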
# TRPC4 agonist: activators of mouse TRPC4 channel, primary screen, Fluo4 calcium, HEK293 TRPC4beta/mu-opioid cells. Short transient receptor potential channel 4 (Mus musculus), Q9QUQ5. AID 2237, 2010. hit rate 0.49% among 310,000. Fluo4 calcium fluorescence; hits give high values. B-score at 10 µM;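 active means B-score above 5 SD of library B-scores, and initial fluorescence ratio not above library mean plus 5 SD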;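 further: positive B-score marks a calcium rise read as TRPC4 activation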
#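 system = HEK293 cells stably co-expressing mouse TRPC4beta and mu-opioid receptor | schedule = Fluo4 dye loading 45 min at room temperature, 110 s recording | measure = B-scored integrated calcium fluorescence ratio | signal = Fluo4 calcium-sensitive dye fluorescence, kinetic, 1 Hz baseline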
# TRPC6 inhibitor: mouse TRPC6 channel inhibitors, primary screen, cell-based, HEK293, membrane potential dye. ACh-evoked depolarization; hits give low values. hit rate 1.1% among 310,000. Short transient receptor potential channel 6 (Mus musculus), Q61143. B-score at 10 µM;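 active means B-score under library mean minus 3 SD, initial fluorescence not abnormally high, positive integrated signal ratio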;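 further: B-score derived from integrated fluorescence ratio over the kinetic read; more negative B-score means stronger inhibition of depolarization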
# TRPC4 block: inhibitors of mouse TRPC4 channel, primary screen, Fluo4 calcium, HEK293 TRPC4beta/mu-opioid cells. AID 2247, 2010. B-score at 10 µM. DAMGO-evoked Fluo4 calcium flux; hits give low values. Short transient receptor potential channel 4 (Mus musculus), Q9QUQ5. hit rate 0.39% among 300,000;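 active means B-score over 3 SD under the library average, no early fluorescence shift, positive overall ratio signal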
#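 Assay system: Stable TRPC4beta/mu-opioid receptor HEK293 cells | Reagent: DAMGO in two steps, submaximal then maximal | Compound dosing: Single concentration per test compound | Signal: Fluo4 Ca2+ flux fluorescence | Evaluation: Per-well B score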
# TRPC4 PAM: positive allosteric modulators of TRPC4, primary screen, cell-based, mouse TRPC4beta, HEK293 mu-opioid, Fluo-4 calcium | hit rate 0.42% among 310,000 | B-score at 10 µM | DAMGO EC20, Fluo-4 Ca2+ flux; hits give high values;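 active means B-score of calcium response area above 5 SD of library B-scores, with initial fluorescence ratio within 5 SD of library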;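 further: B-score of integrated fluorescence ratio over time as area under calcium response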
# Starred values were filed as active, the others as inactive; i = inactive. Shown are actives, neighbours in structure and some others; about 2.9% of the full set was active somewhere.
SMILES,Kir21 inh,TRPC6 activator,TRPC4 agonist,TRPC6 inhibitor,TRPC4 block,TRPC4 PAM
CC(CCc1ccccc1)NC(=O)CN(C)Cc1ccccc1F (configuration not stated),-0.38,i,i,i,i,i
O=C(Nc1nnc(-c2cccs2)o1)c1cccc(C(F)(F)F)c1,-0.07,i,127*,i,i,i
CC1CCCCC1NCC#CCOc1ccc(Cl)cc1 (configuration not stated),-5.02*,i,i,i,i,i
N=c1c(C(=O)NC2CCCC2)cc2c(=O)n3ccccc3nc2n1CC1CCCO1 (configuration not stated),-1.36,i,i,i,i,i
COc1ccc(OC)c(NC(=S)NCCC(c2ccccc2)c2ccccc2)c1,1.42,i,i,i,i,i
O=C(/C=C/c1ccc2c(c1)OCO2)c1cccnc1,-5.23*,i,i,i,i,i
CCN(CC)C(=O)C1c2ccccc2Oc2ccccc21,-14.2,i,i,i,i,i
O=C(c1ccc(Br)cc1)N(Cc1nc2ccccc2c(=O)[nH]1)C1CCCC1,-0.24,i,i,i,i,i
Fc1ccccc1C1c2cccn2CCN1C(=S)Nc1ccc(Br)cc1 (configuration not stated),-1.13,i,i,i,i,i
Cc1cc(Cl)cc(Cl)c1OCCCCN(C)C,-1.04,i,i,i,i,36*
Cc1nc(SCCOc2ccccc2F)[nH]c(=O)c1Cc1ccccc1,-0.59,i,i,i,i,i
COC(=O)CCC(C)N1CCC(Oc2ccc(C(=O)NCc3ccccn3)cc2)CC1 (configuration not stated),0.42,i,i,i,i,i
Cc1ccnc(NC(=O)Cn2cc([N+](=O)[O-])cn2)c1,1.76,i,i,i,-8*,i
Cc1ccc(SC[C@H](C)CN2CC[C@H](C)CCC2=O)cc1,-4.68*,i,i,i,i,i
O=S(=O)(NCCc1cccs1)c1ccc(Br)cc1,-5.31*,i,i,i,i,i
Cc1oc2c(c1C(=O)c1ccccc1)C(=O)C(=O)c1ccccc1-2,-2.8,i,i,i,-6*,i
C=CCC1(CC=C)CCCN1C(=O)C1CCC(=O)N(CCc2ccccc2)C1 (configuration not stated),-0.76,i,i,i,i,i
Cc1ccc(-c2nc(CN(C)C3CCOC3)c(C)o2)s1 (configuration not stated),-0.02,i,i,i,i,i
NC(N)=N/N=C/c1ccc(OCc2ccccc2)cc1,-11.5*,i,i,i,i,i
c1ccc(C2(CN3CCNC[C@H]3Cc3cccc4ccccc34)CC2)cc1,-2.62,i,84*,i,i,i
O=c1[nH][nH]c(-c2ccccc2)c1C=Nc1ccc(Cl)cc1,1.39,i,i,i,i,84*
Clc1ccc(-c2c[n+](Cc3cccc(Cl)c3)c3n2CCC3)cc1,0.39,i,i,i,-6*,i
CCOc1ccc(OCCOCCN2CCc3ccccc3C2)cc1,-4.21*,i,i,i,i,i
CCOC(=O)C(=Cc1ccc(-n2ccnc2)cc1)C(=O)OCC,-1.57,i,i,i,i,i
CC(CCc1ccccc1)NC(=O)CN(C)Cc1ccc(F)cc1 (configuration not stated),-4.48*,i,i,i,i,i
SMILES,Kir21 inh,TRPC6 activator,TRPC4 agonist,TRPC6 inhibitor,TRPC4 block,TRPC4 PAM
C=CCNC(=O)/C(C#N)=C/c1ccc(SC)cc1,0.92,i,i,i,i,10*
CCCCOc1ccc(C(=O)NCC(=O)NCC(c2ccc(OC)cc2)N2CCCC2)cc1 (configuration not stated),0.04,i,i,i,i,14*
Nc1c(Cl)ncnc1NCc1ccccc1,0.6,i,i,i,i,i
CCOC(=O)c1c[nH]c2c(C)cc(C)cc2c1=O,0.74,i,i,i,i,i
CCOC(=O)c1c(-c2ccc(OC)cc2)oc2ccc(O)cc12,0.35,i,i,i,i,17*
COc1cc2c(cc1OC)C(C)N(C(=O)C(NC(=O)c1ccccc1)C(C)C)CC2 (configuration not stated),-0.01,i,96*,i,i,i
CCc1ccc(CN2CCCC(C(=O)Nc3ccccc3-c3ccc(OC)cc3)C2)o1 (configuration not stated),-5.92*,i,i,i,i,i
CC(C)NS(=O)(=O)c1ccc(NC(=O)C(C)Oc2ccc(C(=O)c3ccccc3)cc2)cc1 (configuration not stated),3.25,i,i,i,i,44*
Cc1ccc(C2CC(=O)NC(SCc3ccccc3)=C2C#N)o1 (configuration not stated),-6.89*,i,i,i,i,i
CN(C)S(=O)(=O)N1CCC(CCCC2CCN(S(=O)(=O)N(C)C)CC2)CC1,-1.81,i,i,i,i,23*
Oc1ccccc1Nc1nc(NCc2ccccc2)c2ccccc2n1,-0.98,i,i,i,i,i
Cc1nnc(SCCn2c(N3CCCCC3)nc3c2c(=O)n(C)c(=O)n3C)s1,0.88,i,i,i,i,i
O=C(NC(=S)Nc1nc2c(ccc3ccccc32)s1)c1cccs1,0.65,i,i,i,i,i
COC(=O)c1ccc2nc(C)c(C)nc2c1,0.05,i,i,i,i,i
COc1ccc(CN(CCC(c2ccccc2)C2CCOC(C)(C)C2)C(C)=O)cc1 (configuration not stated),1.48,i,i,i,i,i
